In one experiment the test system is E. coli Δ7 prrn WT. Description: Growth inhibition of E. coli Δ7 prrn WT. The experiment is classed as cell-based. Particulars: for antibacterial activity in words: E. coli Δ7 prrn WT compared with A1408G and G1491U strains.
The subject of experiment [1] is control (WT) E. coli ribosomes. The experiment in a line: EF-G-dependent translocation inhibition. Particulars: in vitro, WT (and A1408G) ribosomes. The experiment is classed as biochemical.
In another experiment the test system is ribosome. Particulars: cited from earlier work.
The test system of another experiment is AAC(6′)-Ib′. The experiment in a line: Relative initial rate of AME reaction, AAC. The experiment is classed as biochemical.
For experiment [2], the system named is mutant A1408G E. coli ribosomes. The experiment in a line: EF-G-dependent translocation inhibition. The experiment is classed as biochemical. Particulars: read-out: Translocation inhibition IC50, A1408G. The gist of the method:
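Ribosomes purified from the corresponding Δ7 prrn E. coli strain carrying A1408G. The extent of EF-G-dependent translocation was measured by toeprinting across various concentrations of the test aminoglycoside. IC50 was obtained by fitting the data to the Hill equation.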

The next experiment concerns E. coli Δ7 prrn G1491U. The experiment in a line: Growth inhibition of E. coli Δ7 prrn G1491U. The format is cell-based. Particulars: Escherichia coli.
Another experiment deals with E. coli Δ7 prrn A1408G. The experiment in a line: Growth inhibition of E. coli Δ7 prrn A1408G. The format is cell-based. Particulars: Escherichia coli.
The next experiment deals with E. coli TolC (O). Description: Antibacterial MIC, E. coli TolC. Particulars: Escherichia coli. The format is cell-based.

Broadly, the IC50 is the concentration that inhibits the measured activity by half. As a reminder, the MIC is the smallest concentration in the dilution series that meets the test's criterion for growth inhibition.

In brackets after ≈: the same amount, converted by molar mass. Entries after “also recorded” stand apart in the source; their conditions may differ. Where only a bound is given, the exact number is not on record here.

As to `CCCCSCC1OC(OC2C(N)CC(N)C(OC3OC(CN)C(O)CC3N)C2O)C(O)C(N)C1O` (stereo not shown) [3a], the “antibacterial activity in words” value in the experiment with E. coli Δ7 prrn WT is “biological activity indistinguishable from TOB”.

As for `CCCCCCSCC1OC(OC2C(N)CC(N)C(OC3OC(CN)C(O)CC3N)C2O)C(O)C(N)C1O` (stereo not shown) [3b], the “antibacterial activity in words” value in the experiment on E. coli Δ7 prrn WT was “virtually inactive; also recorded: antibacterial activity is completely lost”.

Consider `CCCCCCCCCCSC[C@H]1O[C@H](O[C@@H]2[C@@H](O)[C@H](O[C@H]3O[C@H](CN)[C@@H](O)C[C@H]3N)[C@@H](N)C[C@H]2N)[C@H](O)[C@@H](N)[C@@H]1O` [3d], for which the “inhibition of translocation in words” value in experiment [1] is “failed to inhibit translocation”. Also, the “antibacterial activity in words” value with E. coli Δ7 prrn WT is on record as “lower activity with little-to-no h44-dependence”.

Turning to `CCCCCCCCCCCCSC[C@H]1O[C@H](O[C@@H]2[C@@H](O)[C@H](O[C@H]3O[C@H](CN)[C@@H](O)C[C@H]3N)[C@@H](N)C[C@H]2N)[C@H](O)[C@@H](N)[C@@H]1O` [3e], the “inhibition of translocation in words” value in experiment [1] is “fails to inhibit translocation”. Also, in the experiment with E. coli Δ7 prrn WT, the “antibacterial activity in words” value is “lower activity with little-to-no h44-dependence”.

For the compound `CCCCCCCCCCCCCCSC[C@H]1O[C@H](O[C@@H]2[C@@H](O)[C@H](O[C@H]3O[C@H](CN)[C@@H](O)C[C@H]3N)[C@@H](N)C[C@H]2N)[C@H](O)[C@@H](N)[C@@H]1O` [3f], in the experiment with ribosome, the “inhibition of in vitro translation in words” value is “fails to inhibit in vitro translation”. Besides, in the experiment with E. coli Δ7 prrn WT, the “antibacterial activity in words” value was “indistinguishably strong antibacterial activity”. Besides, the “relative initial rate, normalized to TOB” value in the experiment on AAC(6′)-Ib′ is recorded as above 200%.

Turning to `CCCCCCCCCCCCCCCCSCC1OC(OC2C(N)CC(N)C(OC3OC(CN)C(O)CC3N)C2O)C(O)C(N)C1O` (stereo not shown) [3g], in the experiment on E. coli Δ7 prrn WT, the “antibacterial activity in words” value is “indistinguishably strong antibacterial activity”.

As for `CCCCCCCCCCCCCCCCCCSC[C@H]1O[C@H](O[C@@H]2[C@@H](O)[C@H](O[C@H]3O[C@H](CN)[C@@H](O)C[C@H]3N)[C@@H](N)C[C@H]2N)[C@H](O)[C@@H](N)[C@@H]1O` [3h], in experiment [1], the “inhibition of translocation in words” value is “failed to inhibit translocation”.

Regarding `CC(C)(C)c1ccc(SCC2OC(OC3C(N)CC(N)C(OC4OC(CN)C(O)CC4N)C3O)C(O)C(N)C2O)cc1` (stereo not shown) [3s], the “antibacterial activity in words” value with E. coli Δ7 prrn WT is “virtually inactive”.

For `COc1ccccc1SC[C@H]1O[C@H](O[C@@H]2[C@@H](O)[C@H](O[C@H]3O[C@H](CN)[C@@H](O)C[C@H]3N)[C@@H](N)C[C@H]2N)[C@H](O)[C@@H](N)[C@@H]1O` [3u], the “inhibition of translocation in words” value in experiment [1] is given as “notably poorer inhibitors of translocation”. The IC50 in experiment [2] worked out at 620 µM.

For `NC[C@H]1O[C@H](O[C@H]2[C@H](O)[C@@H](O[C@H]3O[C@H](CSc4ccccc4F)[C@@H](O)[C@H](N)[C@H]3O)[C@H](N)C[C@@H]2N)[C@H](N)C[C@@H]1O` [3x], in experiment [1], the “inhibition of translocation in words” value was “notably poorer inhibitors of translocation”. Also, the IC50 in experiment [2] was 310 µM.

`NCC1OC(OC2C(N)CC(N)C(OC3OC(CSc4cccc(F)c4)C(O)C(N)C3O)C2O)C(N)CC1O` (stereo not shown) [3y]: the IC50 in experiment [2] came to 210 µM.

Turning to `NC[C@H]1O[C@H](O[C@H]2[C@H](O)[C@@H](O[C@H]3O[C@H](CO)[C@@H](O)[C@H](N)[C@H]3O)[C@H](N)C[C@@H]2N)[C@H](N)C[C@@H]1O` [TOB, tobramycin], the IC50 in experiment [2] stood at 700 µM. For the same compound, the MIC in the experiment with E. coli Δ7 prrn WT (Escherichia coli) was 18.8 µg/mL (≈ 40.2 µM); against E. coli Δ7 prrn G1491U, above 150 µg/mL; in the experiment with E. coli Δ7 prrn A1408G, above 150 µg/mL; against E. coli TolC (O), above 150 µg/mL.

The values above are taken from PMC4548982 (Chembiochem : a European journal of chemical biology, 2015).
